Source: PubChem (several laboratories)
Only a selection was taken, and hits are over-represented in it overall.
CHOP UPR activ – apoptotic UPR (CHOP) activation | actives 0.34% (n = 330,000) | CHO-CHOP luciferase reporter, luminescence; percent of tunicamycin response over DMSO baseline | activation, % at 10 µM;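 active means at 10 µM dose, activation of 40% or more, normalized to positive control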;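 further: 100% = tunicamycin at 10 µg/mL and 0% = DMSO alone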
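Test system: CHO CHOP reporter cells. Input: 500 CHO-CHOP cells per well. Medium: F12 with 10% FBS. Technique: luciferase luminescence. Measure: percent activation relative to tunicamycin control. Dosing: 10 µM compound, 0.5% DMSO. Timing: 16-18 h cell attachment, then 6 h compound exposure, 37 °C.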
Bfl-1 A1 inh – inhibitors of the anti-apoptotic protein A1, read as caspase activation; caspase activation, % (concentration not given with the values); actives 0.066% (n = 330,000); MEF A1-2A-BIM cells, Caspase-Glo 3/7 luminescence, 3 h; percent of clofoctol response, vehicle zero;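 active means over half of replicate activation scores above 10%, or exactly half above 10 with the replicate mean above 10; inconclusive means replicate mean below 10 yet half the replicates above 10; inactive means over half of replicates below 10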
UPR XBP1 act – adaptive UPR (XBP1) activation; AID 463104; actives 0.33% (n = 330,000); CHO-XBP1 luciferase reporter, IRE1-XBP1 UPR activation, luminescence; percent of tunicamycin response, DMSO as zero; activation, % at 20 µM;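 active means versus positive control, 20 µM dose yields 30% or more activation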;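 further: 100% = tunicamycin at 10 µg/mL and 0% = DMSO only wells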
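assay system = CHO-XBP1 luciferase reporter cells | amount = 1000 cells/well | buffer or medium = F12 plus 10% FBS | compound dosing = single point, 20 µM final compound, 1% DMSO | incubation = 16-18 h cell attachment at 37 °C, then 6 h compound exposure | detection = Steady-Glo luminescence read | controls = tunicamycin 10 µg/mL and vehicle-only wells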
CHOP inh – inhibitors of CHOP induction in ER stress response. inhibition, % at 10 µM. CHO-K1 CHOP-promoter luciferase, tunicamycin-induced, 15-18 h. actives 3.8% (n = 220,000). AID 2732;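 active means compounds that reduced the stress-induced luciferase reporter signal by more than about 70% of percent inhibition, limit read from the data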;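 further: 0% = tunicamycin plus vehicle and 100% = wells without tunicamycin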
CHOP UPR conf – confirmation of apoptotic unfolded protein response (CHOP) activators | shares compounds with CHOP UPR activ | CHO-CHOP cells, CHOP-luciferase reporter luminescence; percent of tunicamycin response, DMSO as zero | activation, % at 10 µM | actives 64% (n = 1,000); in the data active means activation above about 33%;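 further: 0% = DMSO wells and 100% = tunicamycin 10 µg/mL wells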
XBP1 UPR conf – confirmation of adaptive unfolded protein response (XBP1) activators. AID 485299. activation, % at 20 µM. shares compounds with UPR XBP1 act. actives 63% (n = 1,000). CHO-XBP1 IRE1-XBP1 luciferase reporter, luminescence;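 active means reporter signal at least 30% of the positive control's activation in two or more of four replicate wells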;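 further: plate controls were DMSO negative control for no effect and tunicamycin 10 µg/mL positive control for full effect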
The depositor's hits bear a star; ? = inconclusive; . = not tested or not shown.

SMILES | CHOP UPR activ | Bfl-1 A1 inh | UPR XBP1 act | CHOP inh | CHOP UPR conf | XBP1 UPR conf
O=c1[nH]c(N/N=C/c2ccccc2Br)nnc1-c1ccccc1 | 1 | -1 | 14 | 20 | . | .
Cc1cccc(NC(=O)CN2C(=O)S/C(=C\C(=O)Nc3ccc(Cl)cc3)C2=O)c1 | 1 | 0 | 0 | 30 | . | .
COc1ccc(N=Cc2c(O)c3ccccc3oc2=O)cc1 | 128* | -1 | 102* | -142 | 68* | 38*
COC(c1ccccc1)(c1ccccc1)C(Oc1nccc(C)n1)C(=O)O (stereo not given) | -1 | 1 | 137* | . | . | 1
O=C1C2C3C=CC(C3)C2C(=O)N1c1cccc(-c2nc3ccccc3o2)c1 (stereo not given) | -1 | -2 | 7 | 26 | . | .
CC1CCN(Cc2c(C(=O)N/N=C/c3ccc(C(C)(C)C)cc3)nnn2-c2nonc2N)CC1 | 202* | ? | 178* | . | 50* | 117*
Cc1ccc(NC(=O)Nc2ccc(F)cc2)cc1Cl | 4 | -2 | 3 | 67 | . | .
CCOC(=O)/C(=C\c1ccccc1)C(=O)c1cc(C(C)=O)c(Nc2ccccc2)s1 | 139* | -1 | 60* | . | 191* | 41*
O=C(CSc1nc2ccc(Nc3nc(N4CCOCC4)nc(N4CCOCC4)n3)cc2s1)Nc1ccccc1F | 106* | -1 | 277* | . | 111* | 302*
CCOC(=O)C(=CNc1nc(-c2ccccc2)c(C(=O)Nc2ccc(-c3ccccc3)cc2)s1)C(=O)OCC | 73* | 0 | 209* | . | 43* | 133*
CCOc1ccc(C(=O)C(CN2CCOCC2)c2ccccc2)cc1 (stereo not given) | . | -1 | . | -68 | . | .
OCCNc1nc(Nc2ccc(Br)cc2)nc2ccccc12 | 76* | -1 | 41* | 5 | 60* | 46*
CN1/C(=C\C(=O)COC(=O)c2ccc(O)c(O)c2)C(C)(C)c2ccccc21 | 96* | 1 | 41* | 42 | 81* | 33*
CC(C)N(C(=O)[C@H]1C[C@H](CC(=O)NCc2cccc(C(F)(F)F)c2)C(=O)N2CCc3c([nH]c4ccc(Cl)cc34)[C@]12C)C(C)C | 9 | . | 55* | . | . | 70*
COc1ccc(N2CCN(Cc3cc(=O)oc4cc(-c5ccccc5)c(O)cc34)CC2)cc1 | 116* | -1 | 107* | 23 | 83* | 78*
COc1ccc2oc(C(=O)OCC(=O)N(C)CC(=O)Nc3ccc(F)cc3)c(C)c2c1 | 1 | 0 | 1 | . | . | .
Cc1ccc(-c2nnc3ccc(SCC(=O)N4CCCc5ccccc54)nn23)cc1 | 3 | 0 | -1 | 59 | . | .
Cc1cc(C)n(CC(=O)NNC(=O)c2ccc(OC(F)(F)F)cc2)n1 | 1 | 0 | -1 | . | . | .
CCN(CC(=O)NC1CC1)S(=O)(=O)c1ccc(OC)cc1 | 0 | 1 | -2 | . | . | .
C=CCNc1nc(-c2ccc([N+](=O)[O-])cc2)cs1 | 4 | 0 | 3 | -34 | . | .
CCOc1cc(/C=N/N=C(\N)c2nonc2N)cc(Br)c1OCc1cccc2ccccc12 | 107* | 6.4* | 268* | 95* | 30 | 211*
CCCCN=C1SC(C(=O)Nc2sc3c(c2C(=O)OC)CCC3)C(N)=C1C(=O)N1CCOCC1 (stereo not given) | 109* | 0 | 166* | . | 2 | 16
O=C(O)c1cccc(N/N=C/c2ccc(OC(F)(F)F)cc2)c1 | -8 | -8 | -10 | . | . | .
Cn1nc(C(F)(F)F)c(/C=N/OC(=O)c2ccccc2Cl)c1SCc1ccccc1Cl | 26 | 0 | 89* | 35 | . | 98*
CCOC(=O)c1cc(NC(=O)c2ccc(Cl)cc2)c(=O)n2c1oc1ccc(Cl)cc12 | 70* | 0 | 39* | 16 | 8 | 45*
SMILES | CHOP UPR activ | Bfl-1 A1 inh | UPR XBP1 act | CHOP inh | CHOP UPR conf | XBP1 UPR conf
Cc1cc(S(=O)(=O)Nc2ccc3cn[nH]c3c2)c(C)cc1Cl | 1 | 0 | 1 | . | . | .
CN(Cc1ccccc1)C(=O)c1ccc(NC(=O)Cc2cccc(NC(=O)C3CCCN(C(=O)C4CCCCC4)C3)c2)cc1 (stereo not given) | 0 | 2 | -2 | . | . | .
CCOC(=O)/C(C#N)=C/Nc1ccsc1C(C)=O | 2 | 1 | 5 | -1 | . | .
Cc1cc(S(=O)(=O)N2CCN(CC(=O)NCCc3cccs3)CC2)ccc1Br | 0 | 0 | -2 | . | . | .
CN1/C(=C\C(=O)COC(=O)CNC(=O)c2ccc3ccccc3c2)C(C)(C)c2ccccc21 | 2 | 0 | 1 | 43 | . | .
CCOc1cc(/C=N/NC(N)=S)cc(Br)c1OCc1ccccc1C | 69* | 2 | 61* | 86* | 41* | 60*
COc1ccc(OC)c(/C=N\NC(=O)c2ccc(-c3ccccc3)cc2)c1 | 1 | 0 | -2 | . | . | .
CC(C)(C)S(=O)(=O)c1cnc(-c2ccc(Cl)cc2)nc1N | 7 | 1 | 2 | -5 | . | .
C=CCN=C1S/C(=C/c2cccc([N+](=O)[O-])c2)C(=O)N1CC=C | 9 | 0 | 33* | -9 | . | 47*
COc1cc(O)c2c(=O)c(-c3ccc(O[C@@H]4O[C@H](CO)[C@@H](O)[C@H](O)[C@H]4O)cc3)coc2c1 | 12 | -11 | 4 | . | . | .
Cc1cc(NC(=O)CSc2nc(C3CC3)nc3sc4c(c23)CCC(C)C4)no1 (stereo not given) | 51* | 0 | 65* | . | 4 | 4
Cc1ccc(C)c(N=Cc2c(O)c3ccccc3oc2=O)c1 | 61* | 0 | 55* | . | 49* | 46*
CC(=O)Nc1cccc(NC(=O)CSc2ncc(C(=O)Nc3ccc(F)cc3)c(=O)n2C)c1 | 13 | -7 | -3 | . | . | .
Cc1cccc(N2CCN(C(=O)c3c(-c4ccccc4Cl)noc3C)CC2)c1C | 0 | 3 | 1 | . | . | .
COC(=O)c1ccc2c(c1)NC(=O)C(N(CC(C)C)CC(C)C)S2 (stereo not given) | 1 | 0 | -1 | 58 | . | .
O=C(C[C@@H]1C/C=C/CC[C@H](Cc2ccc(F)cc2)C(=O)OC[C@@H](Cc2ccccc2)NC1=O)N[C@H](CO)Cc1ccccc1 | 65* | 2 | 152* | . | 12 | 47*
CCOc1ccccc1N=Cc1c(O)c2ccccc2oc1=O | 162* | 2 | 179* | . | 120* | 125*
C#CCOCCOCCOCCNc1nc(N2CCN(C(=O)CCCCCCCCCCNC(=O)[C@H](CCCCN)n3cc(C)nn3)CC2)nc(N2CCN(C(=O)CCCCCCCCCCNC(=O)[C@H](CCCN=C(N)N)n3cc(C[C@@H](C)CC)nn3)CC2)n1 | -1 | ? | 8 | . | . | .
CCc1ccc(NC(=O)NCC2CCN(Cc3cccc(Cl)c3)CC2)cc1 | 0 | 1 | -4 | . | . | .
O=C(NCC1COc2ccccc2O1)c1ccc(F)c(S(=O)(=O)N2CCOCC2)c1 (stereo not given) | -1 | . | 0 | . | . | .
